Entries after “also recorded” stand apart in the source; their conditions may differ. Where two headings read alike, the source gives them in different places.
Columns and labels:
[1] = test system: scavenger receptors in the liver; conditions: read-out: IC50, inhibition of 125I-DNA nanoparticle uptake by the liver; previously reported; cited from earlier work
[2] = Micelle formation of PEG-peptides without albumin; format: physicochemical; conditions: dynamic light scattering, 1–40 nmol in 1 ml 150 mM sodium chloride; for micelle formation (in words): 50 mM sodium phosphate pH 7.4; for critical-micelle-concentration: 50 mM sodium phosphate pH 7.4, no albumin
Outline: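 Particle size of the PEG-peptide was measured by dynamic light scattering at increasing amounts (1–40 nmol in 1 ml buffer) to locate the critical micelle concentration. Sizes are the mean and standard error of ten measurements, after deconvolution by intensity-averaged multimodal distribution.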

[3] = test system: scavenger receptors in the liver; conditions: for percent of dose captured by the liver: mouse, in vivo, iv

Substance	micelle formation (in words) [2]	critical-micelle-concentration [2] [µM]	also measured
(Acr-Lys4)3-Acr-Lys-Cys-PEG5kDa [compound 27]	–	–	IC50 [1]: 8 µM
PEG2kDa-Cys-Tyr-(Leu-Lys4)3-Leu-Lys [compound 33]	avoided micelle formation	–	increase in potency (IC50) on decreasing PEG from 5 to 2 kDa ([3]; 33 compared with 32, saturation of liver uptake): 6 fold
PEG5kDa-Cys-Tyr-(Leu-Arg)8 [compound 38]	formed micelles	2 to 5	percent of dose captured by the liver [3]: 45%
PEG5kDa-Cys-Tyr-(Leu-Lys4)3-Leu-Lys [compound 32]	avoided micelle formation	–	–
PEG5kDa-Cys-Tyr-(Leu-Lys)4 [compound 37]	formed micelles	2 to 5	–
PEG5kDa-Cys-Tyr-(Leu-Lys)6 [compound 36]	formed micelles	2 to 5	–
PEG5kDa-Cys-Tyr-(Leu-Lys)8 [compound 35]	formed micelles	2 to 5	–
PEG5kDa-Cys-Tyr-(Lys)4-Leu-Lys4-Leu4 [compound 39]	produced measurable micelles; also recorded: formed micelles	2 to 5	–
PEG5kDa-Cys-Tyr-(Trp-Lys3)4 [compound 31]	avoided the formation of detectable micelles	–	–
PEG5kDa-Cys-Tyr-Leu4-(Leu-Lys)4-Lys4 [compound 40]	produced measurable micelles; also recorded: formed micelles	2 to 5	–
PEG5kDa-Cys-Tyr-Lys25 [compound 26]	–	–	percent of dose captured by the liver [3]: 5%
PEG10kDa-Cys-Tyr-Lys25 [compound 25]	–	–	percent of dose captured by the liver [3]: 5%
PEG20kDa-Cys-Tyr-Lys25 [compound 24]	–	–	percent of dose captured by the liver [3]: 28%
PEG30kDa-Cys-Tyr-Lys10 [compound 20]	–	–	IC50 ([3]; read-out: apparent IC50, saturation of liver uptake, 125I-PEG-peptide i.v. tail vein, 1–80 nmol, triplicate mice, liver at 5 min, assuming 2-mL blood volume): 1500 µM
Tyr-(Phe-Lys4)3Phe-Lys-Cys-PEG5kDa [compound 30]	avoided the formation of detectable micelles	–	–
